This is an account of results in paper PMC6865048 (Clinical cancer research : an official journal of the …, 2018).

The format of data set [1] is in vivo, human.
The next data set deals with γH2AX. Kind of data set: IHC of double-strand DNA damage in resected tumor vs matched archival tissue. It is filed as in vivo, human. Conditions: 8 hours. In short, it runs like this: (§1)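 A 0.5 cm³ re-resection tumor sample, snap-frozen at -80° C, was compared with FFPE tissue from the same patient's initial resection by IHC. Antibody conditions: γH2AX 1:100, 1 h at room temperature; PH3 1:100, overnight at 4°C; CC3 1:50, overnight at 4°C. Staining was quantified by semiquantitative image analysis. Mean fold change was tested against 1.000 by two-sided one-sample t test, or Wilcoxon signed-rank test if non-normal.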

The format of data set [2] is in vivo, human. Conditions: single oral dose of 400 mg, at 2 to 24 h. An outline of the steps: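 Adult recurrent glioblastoma patients took a single oral dose before resection. Contrast-enhancing tumor was taken intraoperatively, rinsed in ice-cold PBS, blot-dried, snap-frozen and held at -80° C. EDTA blood was spun at 4°C, 1,500 × g, 10 min. Total drug in plasma and tumor was measured by validated LC/MS-MS, and fraction unbound by equilibrium dialysis. Unbound concentration = total × fraction unbound. Kp and Kp,uu = tumor/plasma total and unbound ratios.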

The subject of another data set is phosphohistone-3 (PH3). It is filed as in vivo, human. To be noted: for PH3 expression vs matched archival tissue: 8 hours. In short, it runs like this: as §1
A short description of data set [3]: Safety assessment in the phase 0 trial. It is filed as in vivo, human. To be noted: single oral dose 100, 200 or 400 mg, 20 glioblastoma patients. An outline of the steps:
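Twenty adult glioblastoma patients took a single oral dose before tumor resection. Screening collected demographics and medical history. Baseline safety assessments were physical examination, vital signs, ECOG performance status, concomitant medication record, hematology, biochemistry and urinalysis.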

A further data set concerns cleaved caspase-3 (CC3). Kind of data set: IHC of programmed cell death in resected tumor vs matched archival tissue. The format is in vivo, human. To be noted: for CC3 apoptotic marker vs matched archival tissue: 8 hours. An outline of the steps: as §1
For a further data set, the system named is Wee1. Conditions: cell-based assays; ref https://ncats.nih.gov/files/AZD1775.pdf; cited from earlier work.
The mark [4] stands for this setting: covariate model, estimate (%RSE).
[5] abbreviates: 8-hour posttreatment interval (discussion).

“And” between values parts separate entries of the source, which are not always exact repeats. Identical values can stand only once. “Also recorded” adds a separate entry of the source. Like-named read-outs stand apart in the source and are kept apart here.

For `C=CCn1c(=O)c2cnc(Nc3ccc(N4CCN(C)CC4)cc3)nc2n1-c1cccc(C(C)(C)O)n1` [AZD1775], the “CL/F, apparent oral clearance” value in data set [1] (base model, estimate (%RSE)) was 160 (15) L/hour; in data set [1] (covariate model, typical patient with GFR of 98 mL/minute, estimate (%RSE)) it was 160 L/hour and 160^a (14) L/hour. The “IIV of Ka” value was 100 (310) CV% in data set [1] (base model, estimate (%RSE)) and 100 (300) CV% in data set [1] (setting [4]). Further, the Ka is 2.00 (114) h^−1 in data set [1] (base model, estimate (%RSE)) and 2.10 (111) h^−1 in data set [1] (setting [4]). For the same compound, the “B, covariate effect of glomerular filtration rate on CL/F” value in data set [1] (covariate model, CL/F = A + B × (GFR - 98), estimate (%RSE)) was 1.7 (44). Besides, the “V/F, apparent volume of distribution” value in data set [1] (setting [4]) was 1,500 (17) L. Besides, in data set [1] (covariate on CL/F), the “interindividual variability of CL/F explained by glomerular filtration rate” value amounted to 17%. Besides, the Vd/F in data set [1] (human, plasma, oral) came to 1500 L. The “first-order absorption rate constant (Ka)” value in data set [1] (one-compartment model, single oral dose 100, 200, 400 mg, glioblastoma patients) was 2.1 h⁻¹. In addition, the “double-stranded DNA damage measured by γH2AX vs matched archival tissue” value is given as “less dramatic” with γH2AX (100- and 400-mg dose cohorts); “increased” in the data set with γH2AX (200-mg dose cohort). In addition, the “mean unbound AZD1775 tumor concentration” value in data set [2] stood at 85 ng/g. In addition, the cell-cycling result in the data set with phosphohistone-3 (PH3) (setting [5]) is on record as “increased over threefold”. Besides, the PH3 expression change entry in the data set with phosphohistone-3 (PH3) (8-hour time interval, all dose cohorts together (n = 12), P = 0.0210) is reported as “increased significantly”. The results for the “PH3 expression vs matched archival tissue” value in the data set with phosphohistone-3 (PH3) (200-mg dose cohort) and with phosphohistone-3 (PH3) (400-mg dose cohort) were “Increased expression” and “substantially increased”, respectively. For the same compound, the “tolerability / adverse effects” value in data set [3] is recorded as “No drug-related adverse events; also recorded: well-tolerated; no significant adverse effects were observed”. The programmed cell death result with cleaved caspase-3 (CC3) (setting [5]) is recorded as “increased threefold”. Besides, the “mean increase in CC3 expression” value with cleaved caspase-3 (CC3) (8-hour time interval, all dose cohorts together (n = 12), P = 0.0727) is recorded as “+112.2%”. Also, the “CC3 apoptotic marker vs matched archival tissue” value in the data set with cleaved caspase-3 (CC3) (200-mg dose cohort) is “increased most”; in the data set on cleaved caspase-3 (CC3) (400-mg group), “modest increase”. Also, the “in vitro IC50 for inhibition of Wee1 activity and induction of DNA damage as well as G2 checkpoint escape” value with Wee1 was 0.04 µg/mL.

The Vd/F is the volume of distribution divided by bioavailability.
